Assay results from ChEMBL document CHEMBL1127575, “Synthesis of androst-5-en-7-ones and androsta-3,5-dien-7-ones and their related 7-deoxy analogs as conformational and catalytic probes for the active site of aromatase” (J Med Chem, 1994).

Experiments:
Aromatase [1] = target: T1, Aromatase (Homo sapiens, UniProt P11511); assay: The binding affinity was determined on Cytochrome P450 19A1 by analysis of Dixon plot
T1 sequence (P11511 whole entry): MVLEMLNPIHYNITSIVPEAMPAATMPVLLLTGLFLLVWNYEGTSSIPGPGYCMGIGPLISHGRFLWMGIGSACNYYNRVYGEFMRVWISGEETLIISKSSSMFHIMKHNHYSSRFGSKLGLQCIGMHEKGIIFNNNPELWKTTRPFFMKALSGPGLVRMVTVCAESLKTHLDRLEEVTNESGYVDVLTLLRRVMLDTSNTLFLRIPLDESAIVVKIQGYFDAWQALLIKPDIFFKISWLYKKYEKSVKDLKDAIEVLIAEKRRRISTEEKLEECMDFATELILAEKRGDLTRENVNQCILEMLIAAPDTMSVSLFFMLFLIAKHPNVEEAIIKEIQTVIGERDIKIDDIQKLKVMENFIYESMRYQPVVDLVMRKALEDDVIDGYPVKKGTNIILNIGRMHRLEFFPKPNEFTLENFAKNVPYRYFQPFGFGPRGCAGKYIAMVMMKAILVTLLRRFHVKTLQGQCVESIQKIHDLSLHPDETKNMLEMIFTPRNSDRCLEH

Aromatase [2] = target: T1, Aromatase; assay: Time dependent inactivation of Cytochrome P450 19A1 was obtained by Kitz-Wilson plot
Aromatase [3] = target: T1, Aromatase; assay: In vitro competitive inhibitory activity was measured on Cytochrome P450 19A1 of human placental microsomes
Aromatase [4] = target: T1, Aromatase; assay: Time dependent inactivation of aromatase cytochrome P450 19A1 from Kitz-Wilson plot
Method in brief: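 Human placental microsomes (105000g pellet, washed with 0.05 mM dithiothreitol, lyophilized) incubated with inhibitor plus NADPH in 67 mM phosphate buffer in air. Residual aromatase activity then measured in 5-min kinetic assay by 3H2O release from [1β-3H]androstenedione. Pseudo-first-order loss over first 12 min analysed by Kitz-Wilson method. Double-reciprocal plot of kobs versus inhibitor concentration gave kinact and Ki. Points are means of duplicates.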

Aromatase [5] = target: T1, Aromatase; assay: Binding affinity for aromatase cytochrome P45019A1 by analysis of Dixon plot

CC12CCC3C(C(=O)C=C4C=CCCC43C)C1CCC2=O (stereo unspecified)
Ki (Aromatase [1]): 0.22 µM | Ki (Aromatase [2]): 0.18 µM | kinact (Aromatase [2]): 0.00198 s⁻¹ | IC50 (Aromatase [3]): 1.8 µM

CC12CCC=CC1=CCC1C2CCC2(C)C1CC[C@@H]2O (stereo partly specified)
Ki (Aromatase [1]): 2 µM | IC50 (Aromatase [3]): 18 µM

CC12CCCCC1=CCC1C2CCC2(C)C(O)CCC12 (stereo unspecified)
Ki (Aromatase [1]): 3 µM | IC50 (Aromatase [3]): 30 µM

CC12CCC3C(C(=O)C=C4CCCCC43CO)C1CCC2O (stereo unspecified)
Ki (Aromatase [1]): 45 µM | IC50 (Aromatase [3]): 140 µM

CC12CCC3C(C(=O)C=C4C=CCCC43C=O)C1CCC2=O (stereo unspecified)
Ki (Aromatase [1]): 1.8 µM | Ki (Aromatase [4]): 2.9 µM | kinact (Aromatase [4]): 0.00315 s⁻¹ | IC50 (Aromatase [3]): 11 µM

CC12CCC=CC1=CC(=O)C1C2CCC2(C)C1CC[C@@H]2O (stereo partly specified)
Ki (Aromatase [1]): 5.3 µM | IC50 (Aromatase [3]): 42 µM

CC12CCC3C(C(=O)C=C4CCCCC43C=O)C1CCC2=O (stereo unspecified)
Ki (Aromatase [1]): 13 µM | Ki (Aromatase [2]): 20 µM | kinact (Aromatase [2]): 0.00238 s⁻¹ | IC50 (Aromatase [3]): 60 µM

CC12CCC3C(C(=O)C=C4CCCCC43C)C1CCC2=O (stereo unspecified)
Ki (Aromatase [1]): 0.25 µM | Ki (Aromatase [2]): 0.15 µM | kinact (Aromatase [2]): 0.00115 s⁻¹ | IC50 (Aromatase [3]): 1.8 µM

CC12CCC3C(CC=C4CCCCC43C=O)C1CCC2=O (stereo unspecified)
Ki (Aromatase [5]): 1.4 µM | IC50 (Aromatase [3]): 9 µM

CC12CCC3C(CC=C4C=CCCC43C)C1CCC2=O (stereo unspecified)
Ki (Aromatase [1]): 0.058 µM | IC50 (Aromatase [3]): 0.34 µM

CC12CCC3C(CC=C4CCCCC43C)C1C[C@@H](Br)C2=O (stereo partly specified)
Ki (Aromatase [1]): 11 µM | IC50 (Aromatase [3]): 55 µM

C[C@]12CC[C@H]3[C@@H](CC=C4CCCC[C@@]43CO)[C@@H]1CCC2=O
Ki (Aromatase [1]): 1 µM | IC50 (Aromatase [3]): 6.9 µM

CC12CCC3C(CC=C4CCCCC43CO)C1CCC2O (stereo unspecified)
Ki (Aromatase [5]): 9.8 µM | IC50 (Aromatase [3]): 62 µM

CC12CCCCC1=CC(=O)C1C2CCC2(C)C(O)CCC12 (stereo unspecified)
Ki (Aromatase [1]): 5.5 µM | IC50 (Aromatase [3]): 42 µM

CC12CCC3C4CCC(=O)C=C4CCC3C1CCC2=O (stereo unspecified)
Ki (Aromatase [5]): 0.14 µM | IC50 (Aromatase [3]): 1.2 µM

C[C@]12CCCCC1=CC[C@@H]1[C@@H]2CC[C@]2(C)C(=O)CC[C@@H]12
Ki (Aromatase [1]): 0.12 µM | IC50 (Aromatase [3]): 0.66 µM

CC12CCC3C(C(=O)C=C4C=CCCC43CO)C1CCC2=O (stereo unspecified)
Ki (Aromatase [1]): 15 µM | Ki (Aromatase [4]): 7 µM | kinact (Aromatase [4]): 0.00147 s⁻¹ | IC50 (Aromatase [3]): 60 µM

CC12CCC3C4CCCCC4=CC(=O)C3C1CCC2=O (stereo unspecified)
Ki (Aromatase [1]): 2.4 µM | Ki (Aromatase [2]): 2.6 µM | kinact (Aromatase [2]): 0.00113 s⁻¹ | IC50 (Aromatase [3]): 28 µM

CC12CCC3C4CCC=CC4=CC(=O)C3C1CCC2=O (stereo unspecified)
Ki (Aromatase [1]): 3 µM | IC50 (Aromatase [3]): 33 µM

C[C@]12CCC(=O)C=C1CC[C@@H]1[C@@H]2CC[C@]2(C)C(=O)CC[C@@H]12 [ANDROSTENEDIONE]
Ki (Aromatase [5]): 0.02 µM | IC50 (Aromatase [3]): 0.3 µM

CC12CCC3C(C(=O)C=C4CCCCC43CO)C1CCC2=O (stereo unspecified)
Ki (Aromatase [1]): 11 µM | Ki (Aromatase [2]): 11 µM | kinact (Aromatase [2]): 0.000967 s⁻¹ | IC50 (Aromatase [3]): 56 µM
